The values that follow come from ChEMBL document CHEMBL1123326, “Sequentially labile water-soluble prodrugs of alprazolam” (J Med Chem, 1986).

Series [1] addresses T1, GABA-A receptor; anion channel (Mus musculus) (UniProt Q8BHJ7+P26048+Q8QZW7+P50571+Q9R0Y8+P22723+A2AMW3+P62812+Q9JLF1+P26049+P22933+Q9D6F4+P63080+P27681+P16305). Nature of the series: Ex vivo displacement of [3H]flunitrazepam from mouse GABA-A benzodiazepine receptor at 10 uM/kg iv dose. The series is classed as organism-based. Summed up:
(§1)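 Mice dosed iv by tail vein (drugs in 0.9% NaCl, or 2% ethanol for parent; controls given vehicle); decapitated 30 min later (dose-response) or at 1, 3, 10, 30, 60 min (time course). Brain minus cerebellum homogenized in 50 vol 0.05 M Tris pH 7.4, 4 °C; incubated with ~0.77 nM [3H]flunitrazepam final, 30 min, 25 °C; GF/B filtration, scintillation counting. Mean of four measurements.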

In series [2] the target is T1, GABA-A receptor; anion channel (Mus musculus). Nature of the series: Ex vivo displacement of [3H]flunitrazepam from mouse GABA-A benzodiazepine receptor at 1 uM/kg iv dose. Type of series: organism-based. An outline of the steps:
as §1

For series [3] the target is unchanged. Nature of the series: Ex vivo displacement of [3H]flunitrazepam from mouse GABA-A benzodiazepine receptor at 30 uM/kg iv dose (Range 5-10%). Type of series: organism-based. An outline of the steps: as §1
Series [4] has the same target. Nature of the series: Ex vivo displacement of [3H]flunitrazepam from mouse GABA-A benzodiazepine receptor at 3 uM/kg iv dose. The series is classed as organism-based. Summed up:
as §1

Series [5] can be described thus: Half-life period at 37 degrees C. Type of series: ADME.
Series [6] concerns the target T1, GABA-A receptor; anion channel (Mus musculus). Nature of the series: Ex vivo inhibition of [3H]flunitrazepam binding to mouse GABA-A benzodiazepine receptor. The series is classed as functional. An outline of the steps:
as §1

A word on the half-life: it is the time in which the quantity being followed falls by half. By ED50 is commonly meant the dose at which the effect has come halfway, by size or by number of responders. In the case of `Cc1nnc(CNC(=O)C(N)CC(C)C)n1-c1ccc(Cl)cc1C(=O)c1ccccc1` (configuration not stated), the Control in series [1] was found to be 25%; in series [2] it was 82%; in series [3], 10%; in series [4] it was 60%. The half-life in series [5] came to 1 h. Besides, it took a dose of 6 µmol/kg to reach the 50% effect level in series [6] (ED50).

`Cc1nnc(CNC(=O)CCCN)n1-c1ccc(Cl)cc1C(=O)c1ccccc1`: the Control in series [1] came out at 20%; in series [2], 80%; in series [3], 10%; in series [4] it was 51%. The same compound gave a median effective dose (ED50) in series [6] of 320 µmol/kg.

For `Cc1nnc2n1-c1ccc(Cl)cc1C(c1ccccc1)=NC2`, the ED50 in series [6] came to 2.9 µmol/kg.

Consider `Cc1nnc(CNC(=O)CN)n1-c1ccc(Cl)cc1C(=O)c1ccccc1`, for which the Control in series [1] came to 3%; in series [2], 65%; in series [4], 50%. This compound showed a half-life in series [5] of 4.33 h. This compound yielded an ED50 in series [6] of 9 µmol/kg.
